Reference: ChEMBL document CHEMBL2429863, “Cytotoxic deoxybenzoins and diphenylethylenes from Arundina graminifolia” (J Nat Prod, 2013)

Key:
Assay type in all cases: functional, cell-based
[1] = system: NB-4; test: Cytotoxicity against human NB4 cells after 48 hrs by MTT assay; conditions: NB-4, 48 h
Summary of the method: (§1)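 Tumor cells from ATCC, grown in RPMI1640 or DMEM with 10% FBS at 37 °C, 5% CO2. Adherent cells plated and allowed to attach 12 h; suspension cells seeded just before dosing at 1 × 10^5 cells/mL. Compounds at various concentrations in triplicate for 48 h; paclitaxel positive control. MTT added for 4 h at 37 °C, then lysis with 20% SDS–50% DMF; formazan read colorimetrically.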

[2] = Cytotoxicity against human SH-SY5Y cells after 48 hrs by MTT assay; summary of the method: as §1
[3] = system: A549; test: Cytotoxicity against human A549 cells after 48 hrs by MTT assay; conditions: A549, 48 h; summary of the method: as §1
[4] = system: PC-3; test: Cytotoxicity against human PC3 cells after 48 hrs by MTT assay; conditions: PC-3, 48 h; summary of the method: as §1
[5] = system: MCF7; test: Cytotoxicity against human MCF7 cells after 48 hrs by MTT assay; conditions: MCF7, 48 h; summary of the method: as §1

## CC(C)CCC(=O)c1c(O)cc(CC(=O)c2ccccc2)cc1O
[1]
  IC50: 2.1 µM
[2]
  IC50: 3.2 µM
[3]
  IC50: 5.2 µM
[4]
  IC50: 6.8 µM
[5]
  IC50: 5.5 µM

## COc1ccc(C(=O)Cc2cc(O)c(C(=O)CCC(C)C)c(O)c2)cc1
[1]
  IC50: > 10 µM
[2]
  IC50: > 10 µM
[3]
  IC50: > 10 µM
[4]
  IC50: > 10 µM
[5]
  IC50: > 10 µM

## CC(C)c1cc(=O)c2c(O)cc(CC(=O)c3ccccc3)cc2o1
[1]
  IC50: > 10 µM
[2]
  IC50: > 10 µM
[3]
  IC50: > 10 µM
[4]
  IC50: > 10 µM
[5]
  IC50: > 10 µM

## CC(=O)Oc1cc(CC(=O)c2ccccc2)cc2oc(C(C)C)cc(=O)c12
[1]
  IC50: > 10 µM
[2]
  IC50: > 10 µM
[3]
  IC50: > 10 µM
[4]
  IC50: > 10 µM
[5]
  IC50: > 10 µM

## OCCc1c(O)cc(/C=C/c2cc(O)cc(O)c2)cc1O
[1]
  IC50: 5.5 µM
[2]
  IC50: 7.8 µM
[3]
  IC50: 8.1 µM
[4]
  IC50: 5.6 µM
[5]
  IC50: 6.4 µM

## COc1cc(/C=C/c2cc(O)cc(O)c2)cc(O)c1CCO
[1]
  IC50: 3.3 µM
[2]
  IC50: 4.5 µM
[3]
  IC50: 6.5 µM
[4]
  IC50: 2.2 µM
[5]
  IC50: 5.3 µM

## COc1cc(/C=C/c2cc(O)c(CCO)c(O)c2)cc(OC)c1
[1]
  IC50: 4.8 µM
[2]
  IC50: 6.2 µM
[3]
  IC50: 5.5 µM
[4]
  IC50: 8.7 µM
[5]
  IC50: 5.9 µM

## COc1ccc(C(=O)Cc2cc(O)c3c(c2)OC(C)(C)CC3=O)cc1
[1]
  IC50: > 10 µM
[2]
  IC50: > 10 µM
[3]
  IC50: > 10 µM
[4]
  IC50: > 10 µM
[5]
  IC50: > 10 µM

## COc1ccc(C(=O)Cc2cc(OC)c3c(c2)OC(C)(C)CC3=O)cc1
[1]
  IC50: > 10 µM
[2]
  IC50: > 10 µM
[3]
  IC50: 6.4 µM
[4]
  IC50: > 10 µM
[5]
  IC50: 8.5 µM

## COc1ccc(C(=O)Cc2cc(O)c3c(c2)OCC(C)=CC3=O)cc1
[1]
  IC50: > 10 µM
[2]
  IC50: > 10 µM
[3]
  IC50: > 10 µM
[4]
  IC50: > 10 µM
[5]
  IC50: > 10 µM

## CC1=CC(=O)c2c(O)cc(CC(=O)c3ccc(O)cc3)cc2OC1
[1]
  IC50: 7.6 µM
[2]
  IC50: 1.8 µM
[3]
  IC50: 2.2 µM
[4]
  IC50: 3.4 µM
[5]
  IC50: 5.4 µM

## CC(=O)O[C@H]1C(=O)[C@@]2(C)[C@H]([C@H](OC(=O)c3ccccc3)[C@]3(O)C[C@H](OC(=O)[C@H](O)[C@@H](NC(=O)c4ccccc4)c4ccccc4)C(C)=C1C3(C)C)[C@]1(OC(C)=O)CO[C@@H]1C[C@@H]2O [PACLITAXEL]
[2]
  IC50: 0.2 µM
